Measured values: ChEMBL document CHEMBL4308919, “Discovery of TD-0212, an Orally Active Dual Pharmacology AT1 Antagonist and Neprilysin Inhibitor (ARNI)” (ACS Med Chem Lett, 2019)

Key:
[1] = target: T1, Type-1 angiotensin II receptor (Homo sapiens, UniProt P30556); experiment: Displacement of Europium-labeled angiotensin-2 from human AT1 receptor expressed in CHOK1 cell membranes after 120 mins by DELFIA
T1 sequence (P30556 whole entry): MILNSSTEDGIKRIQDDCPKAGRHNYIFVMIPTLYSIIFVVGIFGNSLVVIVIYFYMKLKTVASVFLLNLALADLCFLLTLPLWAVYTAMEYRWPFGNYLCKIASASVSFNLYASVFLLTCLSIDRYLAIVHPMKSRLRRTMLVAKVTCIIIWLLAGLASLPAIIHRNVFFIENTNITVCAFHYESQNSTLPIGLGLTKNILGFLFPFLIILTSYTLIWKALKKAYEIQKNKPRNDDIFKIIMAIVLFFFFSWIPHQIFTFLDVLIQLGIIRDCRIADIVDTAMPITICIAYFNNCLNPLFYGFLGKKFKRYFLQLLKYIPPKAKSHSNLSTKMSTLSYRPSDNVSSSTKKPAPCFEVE

Rattus norvegicus [2] = experiment: In vivo inhibition of NEP in Sprague-Dawley rat assessed as potentiation of ANP-induced elevation of urinary cGMP level at 3 mg/kg, iv treated for 5 mins at 15 mins post 2 doses of angiotensin-2 treatment at 15 minutes apart followed by ANP treatment measured up to 60 mins by EIA relative to control; type: functional
In short: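 Rat pharmacodynamic assay with intravenous dosing to exclude oral absorption. AT1 antagonism is read in the same animal as inhibition of the angiotensin-II-evoked pressor response. NEP inhibition is read as potentiation of ANP-induced elevation of urinary cGMP output, relative to vehicle.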

Neprilysin = Neprilysin (Homo sapiens, UniProt P08473); experiment: Inhibition of NEP (unknown origin) preincubated for 10 mins followed by fluorogenic substrate addition and measured after 20 mins by fluorescence assay
Sequence of Neprilysin (P08473 whole entry): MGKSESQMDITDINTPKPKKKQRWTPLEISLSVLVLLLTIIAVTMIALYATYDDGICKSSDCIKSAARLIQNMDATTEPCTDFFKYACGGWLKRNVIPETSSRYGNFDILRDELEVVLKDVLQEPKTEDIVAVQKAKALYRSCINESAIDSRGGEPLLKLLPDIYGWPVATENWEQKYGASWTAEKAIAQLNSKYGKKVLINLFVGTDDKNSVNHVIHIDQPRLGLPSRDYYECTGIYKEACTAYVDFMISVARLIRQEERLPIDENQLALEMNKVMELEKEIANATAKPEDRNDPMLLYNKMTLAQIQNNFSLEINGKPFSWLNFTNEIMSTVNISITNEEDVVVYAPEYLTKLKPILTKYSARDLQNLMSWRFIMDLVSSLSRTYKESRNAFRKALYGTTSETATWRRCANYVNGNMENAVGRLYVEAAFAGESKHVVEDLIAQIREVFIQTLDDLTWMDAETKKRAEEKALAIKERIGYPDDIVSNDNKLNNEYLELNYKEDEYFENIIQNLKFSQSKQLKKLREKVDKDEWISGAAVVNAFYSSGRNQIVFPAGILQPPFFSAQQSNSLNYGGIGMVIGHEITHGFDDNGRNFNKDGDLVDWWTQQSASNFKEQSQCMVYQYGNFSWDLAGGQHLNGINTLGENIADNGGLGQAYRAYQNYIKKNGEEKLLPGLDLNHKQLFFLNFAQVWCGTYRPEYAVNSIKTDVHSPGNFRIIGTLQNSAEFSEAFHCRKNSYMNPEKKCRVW

[3] = target: Angiotensin-converting enzyme (Homo sapiens, UniProt P12821); experiment: Inhibition of recombinant human ACE using Mca-BK2 as substrate preincubated for 10 mins followed by fluorogenic substrate addition and measured after 20 mins by fluorescence assay
Sequence of Angiotensin-converting enzyme (P12821 whole entry): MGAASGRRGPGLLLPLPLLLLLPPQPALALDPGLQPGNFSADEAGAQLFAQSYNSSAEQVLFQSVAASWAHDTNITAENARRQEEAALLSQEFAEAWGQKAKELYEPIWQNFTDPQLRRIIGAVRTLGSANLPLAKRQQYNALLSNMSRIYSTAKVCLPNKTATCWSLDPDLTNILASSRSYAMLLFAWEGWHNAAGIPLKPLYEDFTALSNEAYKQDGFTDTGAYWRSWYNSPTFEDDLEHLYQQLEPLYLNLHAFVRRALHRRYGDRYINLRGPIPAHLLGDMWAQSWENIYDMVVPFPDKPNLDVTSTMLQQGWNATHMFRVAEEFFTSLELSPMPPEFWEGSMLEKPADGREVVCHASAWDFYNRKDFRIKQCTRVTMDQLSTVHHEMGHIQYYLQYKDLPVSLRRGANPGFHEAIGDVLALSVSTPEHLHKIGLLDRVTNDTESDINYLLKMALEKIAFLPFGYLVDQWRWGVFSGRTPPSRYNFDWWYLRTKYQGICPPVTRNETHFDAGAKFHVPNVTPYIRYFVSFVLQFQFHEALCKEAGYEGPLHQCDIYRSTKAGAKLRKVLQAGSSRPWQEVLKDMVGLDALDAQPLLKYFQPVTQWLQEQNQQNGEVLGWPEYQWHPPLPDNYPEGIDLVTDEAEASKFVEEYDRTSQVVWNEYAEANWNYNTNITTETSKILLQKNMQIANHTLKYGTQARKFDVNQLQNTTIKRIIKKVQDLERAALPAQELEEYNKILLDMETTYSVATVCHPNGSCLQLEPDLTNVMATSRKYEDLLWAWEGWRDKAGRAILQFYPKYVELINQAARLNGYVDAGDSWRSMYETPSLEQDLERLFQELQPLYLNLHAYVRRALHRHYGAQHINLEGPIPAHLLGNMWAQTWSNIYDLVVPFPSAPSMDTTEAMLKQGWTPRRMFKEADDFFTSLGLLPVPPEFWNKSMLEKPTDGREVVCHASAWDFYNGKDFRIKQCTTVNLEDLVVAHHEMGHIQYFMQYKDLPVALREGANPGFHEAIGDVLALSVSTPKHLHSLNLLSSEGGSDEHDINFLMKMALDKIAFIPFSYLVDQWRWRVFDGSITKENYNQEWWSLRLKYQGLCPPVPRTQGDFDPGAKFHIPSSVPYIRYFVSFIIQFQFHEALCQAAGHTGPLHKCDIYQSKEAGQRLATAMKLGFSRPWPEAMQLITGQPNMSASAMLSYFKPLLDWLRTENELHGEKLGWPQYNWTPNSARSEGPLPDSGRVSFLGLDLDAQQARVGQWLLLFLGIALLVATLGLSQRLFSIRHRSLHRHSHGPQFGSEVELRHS

Rattus norvegicus [4] = experiment: Antihypertensive activity in spontaneously hypertensive rat assessed as reduction in mean arterial pressure administered via oral gavage in […] measured up to 24 hrs by telemetry method; type: functional
In short: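 Conscious spontaneously hypertensive rats, dosed orally. Blood pressure is monitored by telemetry for 24 h after each dose. Sequential escalating doses of 3, 10, 30 and 100 mg/kg are given at 24 h intervals. Efficacy is the peak percent fall in MAP from baseline. Duration is the vehicle-adjusted % change in AUC over 24 h. Statistics: two-way ANOVA with Bonferroni post hoc.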

Rattus norvegicus [5] = experiment: Antihypertensive activity in DOCA salt-induced CD-1 rat model of hypertension assessed as reduction in blood pressure administered via oral gavage in ascending cumulative doses […] measured up to 24 hrs by telemetry method; type: functional
In short: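 Conscious DOCA-salt hypertensive rats, a low-renin model, dosed orally. Reduction in blood pressure is followed over time. ED10 is the dose giving an average 10% reduction in the 24 h average MAP.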

Rattus norvegicus [6] = experiment: Induction of angioedema in normotensive rat assessed as increase in tracheal plasma extravasation by measuring Evans blue dye leakage into peritracheal tissue at 0.3 to 3 mg/kg, po; type: organism-based; conditions: in vivo
In short: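 Rat tracheal plasma extravasation model adapted from Sulpizio et al., used as a surrogate for upper-airway angioedema. Normotensive rats are dosed orally. Read-out is Evans Blue dye leakage into peritracheal tissue, compared with vehicle.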

Rattus norvegicus [7] = experiment: Antihypertensive activity in spontaneously hypertensive rat assessed as reduction in mean arterial pressure administered via oral gavage in ascending cumulative doses […] measured up to 24 hrs in presence of NEP inhibitor candoxatril by telemetry method; type: functional

Structure (SMILES) | Ki [1] [nM] | fold change (FC) (Rattus norvegicus [2]) | IC50 (Neprilysin) [nM] | IC50 [3] [nM] | Activity (Rattus norvegicus [4]) | ED10 (Rattus norvegicus [4]) [mg/kg] | ED10 (Rattus norvegicus [5]) [mg/kg] | Activity (Rattus norvegicus [6]) | ED10 (Rattus norvegicus [7]) [mg/kg]
O=C(N[C@H]1CCS[C@H]2CCC[C@@H](C(=O)O)N2C1=O)[C@@H](S)Cc1ccccc1 [OMAPATRILAT] | > 10000 | 5.3 | 0.2 | 0.1 | Dose-dependent effect | 15 | 66 | Non-Toxic | –
CCCCC(=O)N(Cc1ccc(-c2ccccc2-c2nnn[nH]2)cc1)[C@H](C(=O)O)C(C)C | – | – | – | – | Dose-dependent effect | 17 | – | – | 15
